STAT3 activator: IL-6 driven STAT3 reporter potentiators, primary screen, U3A cells, luciferase, luminescence, MLSCN library; IL-6 STAT3-luciferase reporter; 100% = signal with IL-6 EC80 alone; 190,000 compounds, 0.91% hits; activation (% of control), % at 5.6 µM;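 active means activation above the screen-wide mean of compound activation plus 3 SD, cut at about 130% in these data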;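 further: 0% = background luminescence of wells with medium and substrate only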
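Material: human U3A cells carrying STAT3-luciferase construct. Measured by: reporter luminescence signal. Timing: compound 1 h, then IL-6 6 h at 37 °C.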
HSF1 inhib: HSF1 inhibitors in luciferase reporter cells, primary screen, cell-based, NIH3T3, luminescence; 300,000 compounds, 0.77% hits; AID 2098, 2009; NIH3T3-HGL HSE-luciferase, MG132-induced, luminescence 8 h; hits give low values; activity change, negative = inhibition, % at 7.5 µM (by protocol);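 active means more than half of replicate wells show activity change below -50%, luminescence cut by over half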;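 further: luciferase reports HSF-1 transcriptional activity via heat shock element; 0% = median of DMSO wells and -100% = zero luminescence signal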
PERK inhibitor: block of dimerizer-induced PERK translation repression, primary screen, PERK inhibitor project, CHO PERK-DD cells, SEAP luminescence, HTS; Eukaryotic translation initiation factor 2-alpha kinase 3 (Homo sapiens), Q9NZJ5; CHO PERK-DD fusion, SEAP luminescence translation reporter; inhibition, % at 5.6 µM; 220,000 compounds, 0.17% hits; AID 1416, 2008;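 active means inhibition above the mean inhibition of all tested compounds plus 3 SD, set separately per screening campaign, cut at about 2.9% in these data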;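 further: PERK kinase domain activated by AP20187 dimerizer at 100 nM; 0% = DMSO with dimerizer and 100% = rapamycin at 8.4 µM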
PolyA inh: polyadenylation inhibitors in yeast reporter cells, primary screen, luminescence, S. cerevisiae; activity score, % at 12 µM; 300,000 compounds, 0.02% hits; S. cerevisiae SKY197-pL101 polyadenylation reporter, beta-gal luminescence; efflux-impaired pdr1/pdr3 knockout yeast; score 100 = 6 SD above DMSO;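 active means lowest replicate activity score at least 50, where 100 means six control SD above control mean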;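 further: yeast exposed to compound for 9 h at 30 °C; higher score means more reporter readthrough which indicates perturbed polyadenylation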
AHR act: AHR activators, primary screen, cell-based, luminescence, luciferase reporter, human. activation, % at 5 µM. 320,000 compounds, 2.5% hits. AHR-responsive luciferase reporter cells. Aryl hydrocarbon receptor (Homo sapiens), P35869. AID 2796, 2010; in the data active means activation above about 47%;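 further: 0% = vehicle wells and 100% = reference agonist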
Target sequence (P35869 whole entry, looked up): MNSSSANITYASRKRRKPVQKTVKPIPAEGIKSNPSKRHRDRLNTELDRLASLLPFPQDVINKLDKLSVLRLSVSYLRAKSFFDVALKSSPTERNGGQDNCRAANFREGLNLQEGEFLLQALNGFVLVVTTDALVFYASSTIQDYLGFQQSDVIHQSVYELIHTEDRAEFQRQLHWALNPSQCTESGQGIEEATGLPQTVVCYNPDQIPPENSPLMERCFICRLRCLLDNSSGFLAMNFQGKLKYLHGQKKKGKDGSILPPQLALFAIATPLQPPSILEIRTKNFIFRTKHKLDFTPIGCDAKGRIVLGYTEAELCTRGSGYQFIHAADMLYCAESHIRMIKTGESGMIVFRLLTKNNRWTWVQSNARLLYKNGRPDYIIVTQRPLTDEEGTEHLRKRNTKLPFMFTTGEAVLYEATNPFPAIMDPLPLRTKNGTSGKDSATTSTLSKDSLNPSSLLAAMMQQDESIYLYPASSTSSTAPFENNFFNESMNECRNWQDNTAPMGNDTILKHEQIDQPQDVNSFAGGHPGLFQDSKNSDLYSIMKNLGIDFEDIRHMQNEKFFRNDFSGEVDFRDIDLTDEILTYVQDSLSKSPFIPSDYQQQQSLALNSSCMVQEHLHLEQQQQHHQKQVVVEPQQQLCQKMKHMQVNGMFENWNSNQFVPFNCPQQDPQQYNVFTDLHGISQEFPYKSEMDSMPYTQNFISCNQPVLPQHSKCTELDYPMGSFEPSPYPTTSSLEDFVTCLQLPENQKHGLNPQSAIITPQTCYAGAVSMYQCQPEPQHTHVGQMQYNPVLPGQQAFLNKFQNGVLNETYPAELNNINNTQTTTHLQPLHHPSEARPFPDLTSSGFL
Hsp70 act: Hsp70 transcriptional activators, primary screen, cell-based, HeLa, Hsp70 promoter luciferase, luminescence, 10 µM; HeLa Hsp70 promoter luciferase reporter; scaled: vehicle 0, proteasome-inhibitor control 100%; activation, % at 10 µM; 200,000 compounds, 0.04% hits;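 active means activation above the mean across all tested compounds plus 3 SD, cutoff set per campaign, cut at about 5.5% in these data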;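 further: 100% = MG132 at 30 µM as the positive control and 0% = DMSO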
* = called active by the depositor; · = no result given. In the library only some 3.6% were active in any assay of this set; here they are far more common.

SMILES | STAT3 activator | HSF1 inhib | PERK inhibitor | PolyA inh | AHR act | Hsp70 act
COc1ccc(NC(=S)N2CCc3ccccc32)cc1OC | · | 10 | · | -1 | 53* | ·
COc1ccccc1C(=O)NCC(c1cccs1)N1CCc2ccccc21 (configuration not stated) | · | 18 | · | -15 | 6 | ·
CCOC(=O)c1sc(NC(=O)C2C3C=CC(C3)C2C(=O)O)nc1C (configuration not stated) | 101 | -13 | 3.4* | 16 | -1 | -1
O=C(NN=C1CCCCC1)c1ccccc1-n1cccc1 | · | 2 | · | 12 | 48* | ·
C=CCOc1ccc(/C=C/C(=O)OCC(=O)NCC2CCCCC2)cc1 | · | -68* | · | -13 | -1 | ·
C=CCNC(=S)N/N=C/c1ccc(-c2ccc(Cl)cc2Cl)o1 | · | -3 | · | -6 | 61* | ·
O=C(N/N=C\c1ccc(Oc2ccccc2)cc1)c1csnn1 | 91 | 14 | 0 | -6 | 12 | 0
CCOc1cc(/C=N/NC(=O)c2ccccc2-n2cccc2)ccc1O | · | · | · | · | 8 | ·
COc1ccccc1OCCC(=O)OCC(=O)c1c(N)n(C)c(=O)n(C)c1=O | 99 | 3 | 1 | -5 | -1 | 0
CSc1cccc(NC(=O)Nc2nc3c(C)cccc3s2)c1 | · | 14 | 1 | -10 | 119* | ·
COc1ccccc1C(=O)Nc1nc(-c2cccs2)c(NC(C)=O)s1 | 98 | 15 | -2 | -6 | 72* | 0
Cc1oc(-c2ccc(Cl)cc2)cc1-c1nn2c(-c3ccoc3C)nnc2s1 | 100 | 2 | 1 | 2 | 52* | 0
Cc1cc(=O)[nH]c(N/N=C/c2c[nH]c3ccccc23)n1 | · | 7 | 2 | 3 | 20 | ·
Cc1cccc(CNc2ccc(S(=O)(=O)N3CCCCC3)cc2)c1 | · | · | · | · | 1 | ·
COc1cccc(C2=Nn3c(nnc3-c3ccccc3O)SC2)c1 | 92 | 2 | -1 | -26 | 58* | 0
CC1Oc2ccccc2OC1(O)c1ccc2ccccc2n1 (configuration not stated) | 89 | -5 | 0 | 2 | 51* | 0
S=C(N/N=C/c1ccc2c(c1)OCO2)NC1CC2CCC1C2 (configuration not stated) | · | 22 | -1 | 7 | 68* | ·
CCCCc1c(C)nn(-c2nnc3c4ccccc4n(CC)c3n2)c1C | 88 | -8 | -1 | -16 | 52* | 0
Cc1ncsc1CCC(=O)N1CCCC(Nc2ccc(F)c(F)c2)C1 (configuration not stated) | · | 0 | · | 5 | -2 | ·
Cc1cc(N=Cc2c(O)ccc3cc(Br)ccc23)no1 | 105 | -10 | 1 | -33 | 5 | 0
O=C(N/N=C/c1cccnc1)c1cc(C2CC2)nc2ccccc12 | · | -1 | · | -4 | 48* | ·
CCCc1nnc(NC(=O)CCC(=O)Nc2ccc(Br)cc2)s1 | · | -1 | · | 13 | 1 | ·
c1ccc2c(c1)CCN(c1ncnc3nc[nH]c13)C2 | 104 | 1 | 2 | 6 | 3 | 0
CC(NC(C)c1ccccc1Cl)C(=O)Nc1cccc(S(=O)(=O)N2CCCCC2)c1 (configuration not stated) | · | · | · | · | 0 | ·
Cc1nnc(-c2cnn(C)c2N)n1CCCN(C)C | 101 | 1 | 2 | 3 | 14 | 0
SMILES | STAT3 activator | HSF1 inhib | PERK inhibitor | PolyA inh | AHR act | Hsp70 act
CC(=O)Oc1ccc(C(=O)Nc2ccc(C3(C#N)CCCC3)cc2)cc1 | · | -8 | · | 0 | 60* | ·
COc1ccc(OC)c(NC(=O)CSc2nccn2Cc2ccco2)c1 | · | 1 | · | -9 | 7 | ·
O=C(Nc1cccc2ccccc12)OCc1cncs1 | 103 | 21 | 0 | 0 | 57* | 0
COc1ccc(NC(=O)CC2Nc3cccc4cccc(c34)NC2=O)cc1 (configuration not stated) | 100 | 7 | 1 | 2 | 57* | 0
COc1ccc(NC(=O)Nc2ccc3c(c2)C(=O)N([C@@H](C)CO)C[C@@H](C)[C@@H](CN(C)S(=O)(=O)c2cccs2)O3)cc1 | · | · | · | · | -1 | ·
C/C(=N\Nc1nc(C)cc(-c2ccccc2)n1)c1ccc(C)o1 | 94 | 10 | 0 | -13 | 47* | 0
CCOc1cc(/C=C/c2ccc3cccc([N+](=O)[O-])c3n2)ccc1O | 96 | -5 | -1 | -9 | 3 | 0
O=C(COc1ccc2c(c1)OCO2)Nc1nccs1 | · | 14 | · | 7 | 59* | ·
Cc1ccc(-n2c(SCC(N)=O)nc3c(c2=O)C2(CCCC2)Cc2ccccc2-3)cc1 | 101 | -4 | 1 | -4 | 0 | 0
COc1ccc(C2NS(=O)(=O)OCC2C)cc1 (configuration not stated) | · | 11 | · | 18 | -1 | ·
Cc1cc2c(cc1C)C(c1ccccc1OC(C)C)CC(=O)N2 (configuration not stated) | · | -5 | · | -5 | 52* | ·
Cc1ccnc(NC(=O)CCC(=O)N(CC(=O)NC(C)(C)C)c2ccc(F)c(Cl)c2)c1 | 94 | -1 | 0 | 20 | 0 | 0
CC(=O)N1c2ccccc2Oc2cc3ccccc3cc21 | 112 | 15 | 1 | -42 | 65* | 0
CC(C)Cn1nc(C(=O)Nc2cccc(C(=O)NC3CC3)c2)c2ccccc2c1=O | · | · | · | · | 1 | ·
N#C/C(=C\c1ccc(-c2cccc([N+](=O)[O-])c2)o1)C(=O)Nc1nc(-c2cccs2)cs1 | · | -3 | 2 | 6 | 79* | ·
CCc1nnc(NC(=O)CSc2nc3c(c(=O)n2C)SC(C)C3)s1 (configuration not stated) | 90 | -1 | -1 | 8 | 37 | 0
Cc1ccccc1N/N=C1\CCCNC1=O | 91 | -11 | 1 | -9 | -5 | 0
Fc1ccccc1C1CC(c2ccco2)=Nc2ccccc2S1 (configuration not stated) | · | -27 | 0 | -4 | 23 | ·
COc1ccc(CCNC(=O)CSc2nc(=O)[nH]c3c2CCC3)cc1OC | · | -4 | · | -1 | 2 | ·
Cc1ccc(C2=NN3C(C2)c2ccccc2OC32C(=O)Nc3ccccc32)cc1 (configuration not stated) | 132 | 17 | 1 | -3 | 47* | 1
O=C(CC1C(=O)NCCN1C(=O)c1ccc([N+](=O)[O-])cc1)Nc1ccc(F)cc1 (configuration not stated) | · | -25 | · | 22 | -1 | ·
Nc1n[nH]c(C2CC2)c1N=Nc1ccc(Cl)c(Cl)c1 | · | 0 | 2 | -1 | 96* | ·
O=[N+]([O-])c1cccc(-c2nnc(-c3ccccc3)o2)c1 | 99 | -78* | 1 | -23 | 33 | 0
Cc1cc(-n2c(SCC(=O)NCCC3=CCCCC3)nc3n[nH]c(C)c3c2=N)ccc1Cl | · | 13 | · | 6 | 53* | ·
Cc1cc(C)n2nc(SCC(=O)NC(=O)c3ccc(OC(F)F)cc3)nc2n1 | · | · | · | · | 0 | ·
